Experiments:
ScN2a [1] = test: Cytotoxicity against mouse ScN2a cells by MTT assay; assay type: cell-based
ScN2a [2] = test: Antiprion activity in ScN2a cells assessed as inhibition of protease-resistant prion protein accumulation; assay type: functional, cell-based; conditions: Mus musculus
Procedure, shortened: (§1)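 Mouse N2a cells carrying RML scrapie (ScN2a) or N2a#58 cells carrying Fukuoka-1 (F3), grown in Opti-MEM with 10% FBS. Compound added at passage (10% confluency), cells grown to confluence over 3–4 days, then lysed. Lysates digested with 10 µg/mL proteinase K for 30 min at 37 °C. PrP-res detected by SDS-PAGE/immunoblot with SAF83. IC50 is the concentration halving PrP-res relative to control.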

[3] = Cytotoxicity against human NB69 cells by MTT assay; assay type: cell-based; conditions: read-out: LD50 (the source's name)
[4] = Hydroxy radical scavenging activity by ESR spin-trapping method; assay type: functional
Procedure, shortened: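 A mixture of 25 mM H2O2, 25 mM DMPO and compound was UV-irradiated. Hydroxyl radical scavenging was expressed as IC50.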

[5] = Antiprion activity in F3 cells assessed as inhibition of protease-resistant prion protein accumulation; assay type: functional, cell-based; conditions: Mus musculus, N2a #58 F3; procedure, shortened: as §1
[6] = Cytotoxicity against mouse F3 cells by MTT assay; assay type: cell-based; conditions: n2a #58 f3
[7] = Superoxide dismutase like activity assessed as inhibition of WST1 tetrazolium formation at 1 mM; assay type: functional; parameters: scale not given: the % may be the effect or the level left
Procedure, shortened: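 Xanthine-based photometric kit assay with WST-1 tetrazolium salt. Compound was tested at 1 mM.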

[8] = Superoxide dismutase like activity assessed as inhibition of WST1 tetrazolium formation at 1 mM in presence of 2 mM Cu(II); assay type: functional; parameters: scale not given: the % may be the effect or the level left

Structure (SMILES) | Activity (ScN2a [1]) | IC50 (ScN2a [2]) | CC50 [3] | IC50 [4] | IC50 [5] | Activity [6] | Activity [7] | Activity [8]
CC1=NN(c2ccccc2)C(=O)C1c1ccccc1 (stereo not drawn) | > 100 nM | 40 nM | > 1000 nM | 790 nM | 1 nM | > 100 nM |  | 
O=C1CC(C(F)(F)F)=NN1c1ccccc1 | > 1000 nM | 398 nM | > 1000 nM | 810 nM | 631 nM | > 1000 nM | 13.4% | 7.4%
CC1=NN(C2CCCCC2)C(=O)C1 | > 1000 nM | 13 nM | > 1000 nM |  | 25 nM | > 1000 nM |  | 
CC1=NN(c2ccccc2)C(=O)C1c1ccccn1 (stereo not drawn) | > 1000 nM | 79 nM | > 1000 nM |  | 631 nM | > 1000 nM |  | 
CC1=NN(c2ccc(Cl)cc2)C(=O)C1 | > 100 nM | 0.5 nM | > 1000 nM |  |  | > 100 nM |  | 
O=C(NC1=NN(c2ccccc2)C(=O)C1)Oc1ccccc1 | > 1000 nM |  |  | 380 nM |  | > 1000 nM | 5.6% | 11.6%
CC1=NN(c2ccccc2)C(=O)C1 [EDARAVONE] |  | > 1000 nM |  | 250 nM |  |  | 0.6% | 5.7%
O=C1CC(c2ccccc2)=NN1c1ccccc1 | > 100 nM |  | > 1000 nM |  |  | > 100 nM |  | 
O=C1CC(c2ccc([N+](=O)[O-])cc2)=NN1c1ccccc1 | > 1000 nM | 3 nM | > 1000 nM | 90 nM | 3 nM | > 1000 nM | 1.8% | 11.9%
COc1ccc(N2N=C(C)CC2=O)cc1 | > 100 nM |  | > 1000 nM |  |  | > 100 nM |  | 
COC(=O)NC1=NN(c2ccccc2)C(=O)C1 | > 1000 nM | 6 nM | > 1000 nM |  | 501 nM | > 1000 nM |  | 
COc1ccc(C2=NN(c3ccccc3)C(=O)C2)cc1 | > 100 nM |  | > 1000 nM |  |  | > 100 nM |  | 
O=C(NC1=NN(c2ccccc2)C(=O)C1)NC1CCCC1 | > 1000 nM | 126 nM | > 1000 nM |  | 158 nM | > 1000 nM |  | 
CC1=NN(c2ccccc2)C(=O)C1C1CC1 (stereo not drawn) | > 1000 nM |  | > 1000 nM | 720 nM |  | > 1000 nM | 15.9% | 35.4%
C=C(C)C1=NN(c2ccccc2)C(=O)C1 | > 1000 nM | 158 nM | > 1000 nM |  | 794 nM | > 1000 nM |  | 
O=C1CC(Cc2ccccc2)=NN1c1ccccc1 | > 1000 nM |  | > 300 nM |  |  | > 1000 nM |  | 
O=C(NC1=NN(c2ccccc2)C(=O)C1)c1ccccc1 | > 1000 nM | 2000 nM | > 1000 nM | 220 nM | 1260 nM | > 1000 nM | 9.2% | 3.2%
O=C(Nc1ccccc1)C1=NN(c2ccccc2)C(=O)C1 | > 1000 nM | 398 nM | > 1000 nM |  | 1580 nM | > 1000 nM |  | 
C=CC1CN2CC[C@H]1C[C@H]2[C@H](O)c1ccnc2ccc(OC)cc12 (single isomer, unassigned) [QUININE] |  | 10000 nM |  |  |  |  |  | 
CC1=NN(c2ccccc2)C(=O)C1C(=O)c1ccccc1 (stereo not drawn) | > 1000 nM | 6 nM | > 1000 nM | 610 nM | 1000 nM | > 1000 nM |  | 
C=C[C@H]1CN2CC[C@H]1C[C@@H]2[C@@H](O)c1ccnc2ccc(OC)cc12 [QUINIDINE] |  | 5000 nM |  |  |  |  |  | 
CC1=NN(c2ccccc2)C(=O)C1CC(C)C (stereo not drawn) | > 1000 nM |  | > 1000 nM |  | 16 nM | > 1000 nM |  | 

Reference: ChEMBL document CHEMBL1148815, “New series of antiprion compounds: pyrazolone derivatives have the potent activity of inhibiting protease-resistant prion protein accumulation” (J Med Chem, 2007)
